Cneo AK release – Cryptococcus neoformans lysis via adenylate kinase release | 360,000 compounds, 0.2% hits | lysis activity, % at 15 µM | C. neoformans lysis, adenylate kinase release luminescence, 4 h; normalised: neutral wells 0, clomiphene wells 100;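 active means mean lysis activity across replicates of at least 80%, whatever share of replicates individually reach that level; inactive means mean lysis activity below 80%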
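Material: C. neoformans cells | Amount: Yeast cell density of 5 × 10^6 cells/mL | Medium: Fresh YPD growth medium | Dosing: Single dose | Times: Static 4 h at 37 °C with compound, 1 h detection | Detection: AK luminescence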
XiGFP reactiv – activators of X-chromosome reactivation in mouse fibroblasts; XiGFP mouse fibroblasts, % GFP-positive cells imaging, 3 d; cells co-treated with 5-aza-dC sensitizer; scaled so ellipticine positive control = 100%; activation, % at 7.58 µM; 360,000 compounds, 0.055% hits; AID 743238;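 active means mean normalized replicate activation at least 10% and every replicate at or above 10%; inconclusive means only one of the two criteria met; inactive means mean below 10% and not all replicates reach 10%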;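 further: 0% = median of on-plate neutral control wells and 100% = ellipticine 6 µM median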
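material = 68-5-11 XiGFP fibroblast line | medium = DMEM plus 5-aza-dC sensitizer | schedule = 3 days compound exposure | benchmarks = positive control ellipticine, 6 µM final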
C2C12 statin – suppressors of simvastatin-induced myotoxicity in C2C12 myotubes | ATP luminescence, 48 h; scaled: DMSO 0, geranylgeraniol control 100 | rescue of ATP level, % at 7.49 µM | 330,000 compounds, 0.78% hits | AID 602340;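 active means mean ATP rescue above about 67%, or every replicate alone reaching that limit, limit read from the data, passing the limit was not always enough; inconclusive means no clear call, values can overlap the other calls; inactive means mean under the limit and some replicate under it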;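 further: myotubes were challenged with 10 µM simvastatin during compound exposure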
DENV2 CPE – protects cells from dengue virus 2 cytopathic effect. 350,000 compounds, 1.7% hits. AID 651640. DENV2-infected cells, cytopathic effect rescue, plate reader. CPE inhibition, % at 9.99 µM; in the data active means CPE inhibition above about 20%, passing the limit was not always enough; inconclusive means no clear call, values can overlap the other calls; tested in BHK-21 cells;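 further: 0% = median of neutral control wells and 100% = median of positive control wells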
An asterisk follows results filed as active; ! = not confirmed by another sample. Only some compounds are listed: those with a hit (about 2.1% of all), similar ones and a draw of the others.

Cc1cccc(NC(=O)C2(c3cccs3)CCOCC2)c1 was read as Cneo AK release 2.7 and XiGFP reactiv 0.0.
C[C@H]1CN([C@@H](C)CO)C(=O)c2cc(NC(=O)Cc3cn(C)c4ccccc34)ccc2O[C@H]1CN(C)S(=O)(=O)c1cccs1 was read as Cneo AK release -0.9, XiGFP reactiv -1.1, C2C12 statin inconclusive and DENV2 CPE 2.1.
O=C(C[C@@H]1CC[C@H]2[C@@H](COC[C@H](O)CN2C(=O)c2ccncc2)O1)NC1Cc2ccccc2C1 was read as Cneo AK release 2.2, XiGFP reactiv -0.1, C2C12 statin 7.6 and DENV2 CPE 30.0*.
C[C@@H]1CN([C@@H](C)CO)C(=O)c2cc(C#CC(C)(C)O)cnc2O[C@@H]1CN(C)Cc1ccccn1 was read as Cneo AK release -1.5, XiGFP reactiv 0.4, C2C12 statin 15.4 and DENV2 CPE 1.4.
Screening O=C(NCc1cccs1)C1(S(=O)(=O)c2ccccc2)CC=CC1 returned Cneo AK release 5.0, XiGFP reactiv 0.0, C2C12 statin -7.8 and DENV2 CPE -19.4.
Screening COc1ccc2c3c([nH]c2c1)[C@@H](CO)N(Cc1nccs1)CC31CN(Cc2ccncc2)C1 returned XiGFP reactiv 0.0 and DENV2 CPE 54.2*.
CCC(=O)c1cn(CC(=O)Nc2cccc(C)c2)c2ccccc12 was read as Cneo AK release 4.9, XiGFP reactiv 0.0, C2C12 statin 13.5 and DENV2 CPE 69.1*.
`C=CCOC(=O)C1=C[C@@H](C2CCCCC2)C[C@@H](OCc2ccc(CO)cc2)O1` gave Cneo AK release 1.3, XiGFP reactiv 0.0, C2C12 statin -11.8 and DENV2 CPE 48.3*.
CCNC(=O)C[C@H]1CC[C@@H]2[C@H](COc3ccc(NC(=O)Nc4ccc(F)cc4)cc3C(=O)N2C)O1 was read as Cneo AK release 0.9, XiGFP reactiv 0.1, C2C12 statin -10.8 and DENV2 CPE 8.9.
O=C(COC(=O)CN1C(=O)C2CCCCC2C1=O)Nc1cc(S(=O)(=O)N2CCOCC2)ccc1Cl (stereo not given) was read as XiGFP reactiv 0.0 and DENV2 CPE 87.7*.
`Cc1ccc(Sc2nc(-c3ccccc3)ccc2C#N)cc1` gave Cneo AK release 3.8 and C2C12 statin -37.3.
For CC(C)C#Cc1cnc2c(c1)C(=O)N([C@@H](C)CO)C[C@H](C)[C@@H](CN(C)C(=O)C1CCC1)O2 the results were Cneo AK release 16.7, XiGFP reactiv 0.1, C2C12 statin 11.7 and DENV2 CPE 9.7.
COc1ccc2c3c(n(C)c2c1)[C@@H](CO)N(Cc1ccc(F)cc1)CC31CN(CC2CCOCC2)C1 was read as XiGFP reactiv 0.3 and DENV2 CPE 99.3*.
For C[C@H](CO)N1C[C@H](C)[C@@H](CN(C)C)Oc2ccc(NS(=O)(=O)c3ccc(F)cc3)cc2CC1=O the results were Cneo AK release -1.6, XiGFP reactiv 0.3, C2C12 statin -2.6 and DENV2 CPE -1.2.
Screening O=C(C[C@H]1CC[C@H]2[C@@H](COC[C@H](O)CN2S(=O)(=O)c2cccc(Cl)c2)O1)N1CCOCC1 returned Cneo AK release -1.0, XiGFP reactiv 0.2, C2C12 statin -8.7 and DENV2 CPE 21.2*.
For C=C1C[C@H](O[C@@H]2O[C@H](CO)[C@@H](O)[C@H](O)[C@H]2O)[C@@H]2[C@H](OC(=O)[C@H]2C)[C@H]2[C@H](C)[C@H](O)C[C@@H]12 the results were Cneo AK release 7.6, XiGFP reactiv 0.0, C2C12 statin -2.5 and DENV2 CPE 55.5*.
C[C@@H]1CN([C@@H](C)CO)C(=O)c2cc(C#Cc3ccccc3F)cnc2O[C@@H]1CN(C)S(=O)(=O)c1ccccc1F was read as Cneo AK release 0.1, XiGFP reactiv 0.3, C2C12 statin 13.8 and DENV2 CPE 9.8.
O=C(C[C@H]1C[C@@H]2c3cc(NC(=O)NC4CCCC4)ccc3O[C@@H]2[C@@H](CO)O1)NCc1ccccn1 was read as XiGFP reactiv 0.3 and DENV2 CPE 17.4.
Screening COc1ccc(C(=O)/C=C2\Sc3ccccc3N2C)cc1 returned XiGFP reactiv 0.1 and DENV2 CPE 0.4.
C[C@@H]1CN([C@@H](C)CO)S(=O)(=O)c2ccc(C#Cc3ccccn3)cc2O[C@H]1CN(C)Cc1ccccc1 was read as Cneo AK release 100.5*, XiGFP reactiv -1.2 and C2C12 statin -62.2.
For C[C@@H]1CN([C@H](C)CO)C(=O)Cc2cc(NC(=O)Cc3cn(C)c4ccccc34)ccc2O[C@@H]1CN(C)Cc1ccc2c(c1)OCO2 the results were Cneo AK release 2.0, XiGFP reactiv -0.1, C2C12 statin 85.8* and DENV2 CPE -7.7.
`CCN1CCN(Cc2ccc(NC(=O)c3cc(NC(=O)c4cnn(-c5ccccc5)c4N)cc(OC)c3)cc2C(F)(F)F)CC1` gave Cneo AK release -4.5, XiGFP reactiv -0.3, C2C12 statin -62.2 and DENV2 CPE 81.6*.
`C[C@@H]1CN([C@@H](C)CO)C(=O)Cc2cc(NC(=O)Nc3ccc(F)cc3)ccc2O[C@@H]1CN(C)S(=O)(=O)c1ccc(F)cc1` gave Cneo AK release -0.9, XiGFP reactiv -0.2, C2C12 statin 13.8 and DENV2 CPE 0.1.
For C[C@H](CO)N1C[C@H](C)[C@@H](CN(C)C(=O)c2ccccc2)OCCCC[C@H](C)Oc2ccc(NS(=O)(=O)c3ccc(F)cc3)cc2C1=O the results were Cneo AK release -2.0, XiGFP reactiv -0.7 and DENV2 CPE 16.6.
COc1ccc(S(=O)(=O)Nc2ccc3c(c2)C(=O)N([C@H](C)CO)C[C@@H](C)[C@H](CN(C)S(=O)(=O)c2ccc(F)cc2)O3)cc1 was read as Cneo AK release -2.4, XiGFP reactiv 0.2 and DENV2 CPE 25.3*.
Screening CCC(=O)N(C)C[C@@H]1Oc2cc(C#CCN(C)C)ccc2S(=O)(=O)N([C@@H](C)CO)C[C@H]1C returned Cneo AK release -1.4, XiGFP reactiv -0.6, C2C12 statin -0.6 and DENV2 CPE 7.0.
`CNC(=O)C[C@H]1CC[C@H]2[C@H](COc3ccc(NS(=O)(=O)c4cccc(F)c4)cc3C(=O)N2C)O1` gave Cneo AK release -4.5, XiGFP reactiv 0.2, C2C12 statin 5.0 and DENV2 CPE -9.2.
CCC(=O)N1[C@H](CN(C)C(C)=O)[C@H](c2ccc(-c3cccnc3)cc2)[C@@H]1CO was read as Cneo AK release -3.7, XiGFP reactiv -0.1, C2C12 statin 5.2 and DENV2 CPE 29.2*.
Screening C[C@@H]1CCCCO[C@@H](CN(C)C(=O)Nc2cccc3ccccc23)[C@H](C)CN([C@H](C)CO)C(=O)c2cc(NC(=O)c3ccncc3)ccc2O1 returned Cneo AK release -3.2, XiGFP reactiv 0.1, C2C12 statin 134.9* and DENV2 CPE 2.9.
`C[C@@H]1CCCCO[C@@H](CN(C)S(=O)(=O)c2ccccc2)[C@@H](C)CN([C@H](C)CO)C(=O)c2cc(NC(=O)Nc3ccccc3)ccc2O1` gave Cneo AK release 40.4, XiGFP reactiv -0.1 and DENV2 CPE 65.5*.
Screening C[C@@H]1CN([C@H](C)CO)C(=O)c2cccc(NS(C)(=O)=O)c2O[C@H]1CN(C)Cc1ccncc1 returned Cneo AK release -5.9, XiGFP reactiv 0.2, C2C12 statin 33.9 and DENV2 CPE -2.2.
CCC(=O)N1[C@H](CO)[C@H](c2ccc(-c3cccnc3)cc2)[C@@H]1CN(C)C(C)=O was read as Cneo AK release -0.2, XiGFP reactiv 0.2, C2C12 statin -5.1 and DENV2 CPE 5.4.
For CC(=C/c1ccccc1)/C=N/Nc1nc(N2CCCCC2)nc(N2CCCCC2)n1 the results were Cneo AK release -1.0, XiGFP reactiv -0.1, C2C12 statin -13.5 and DENV2 CPE 63.6*.
For C[C@@H]1CCCCO[C@H](CN(C)Cc2ccc(C(=O)O)cc2)[C@H](C)CN([C@@H](C)CO)C(=O)c2cc(NC(=O)Nc3ccc(C(F)(F)F)cc3)ccc2O1 the results were Cneo AK release 6.5, XiGFP reactiv 0.1, C2C12 statin -2.8 and DENV2 CPE 40.8*!.
For CN(C(=O)c1ccc(NC(=O)Cc2ccc(NC(=O)C3CCN(C(=O)C4CCCCC4)CC3)cc2)cc1)C1CCCC1 the results were Cneo AK release 0.0, XiGFP reactiv 0.3, C2C12 statin 9.6 and DENV2 CPE 85.7*.

High-throughput results from PubChem BioAssay.
